# From ChEMBL document CHEMBL3352149, “Promiscuity and selectivity in covalent enzyme inhibition: a systematic study of electrophilic fragments” (J Med Chem, 2014)
# Key:
# Escherichia coli [1] = experiment: Inhibition of wild-type Escherichia coli MurC compound preincubated for 10 mins before substrate addition at 25 uM measured after 15 mins by LC-MS method
# Outline: (§1)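 E. coli wild-type enzyme (4 nM) was preincubated with 25 μM compound for 10 min at 37 °C. Enzymatically generated nucleotide-sugar substrate (~200 μM) plus ATP (~200 μM), or NADPH 200 μM for MurB, was added for 10 min. Reactions were started with amino-acid cosubstrate (MurC–F) or EP-UNAG (MurB), run 15 min at 37 °C, and quenched with formic acid. Product was measured by negative-ESI LC-MS EIC peak area. MgCl2: MurC 10, MurD/E 2, MurF 5 mM; MurB had 5 mM KCl. All in 50 mM NH4HCO3, 0.07% BSA, 1% DMSO; triplicate.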
# Escherichia coli [2] = experiment: Inhibition of wild-type Escherichia coli MurB compound preincubated for 10 mins before substrate addition at 25 uM measured after 15 mins by LC-MS method; outline: as §1
# Escherichia coli [3] = experiment: Inhibition of Escherichia coli MetAP at 25 uM after 20 mins by HPLC analysis
# Outline: (§2)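 Endpoint assay. Enzyme (50 nM) was preincubated with 25 μM compound for 20 min at 37 °C in 50 mM Tris pH 7.5, 100 mM NaCl, 100 μM CoCl2, 0.075% BSA. MGMM substrate (400 μM) was then added for 15 min (human MetAP-1) or 20 min (E. coli MetAP). Reactions were stopped with TFA. GMM product was quantified by RP-HPLC, UV 214 nm. Triplicate.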
# Escherichia coli [4] = experiment: Inhibition of wild-type Escherichia coli MurD compound preincubated for 10 mins before substrate addition at 25 uM measured after 15 mins by LC-MS method; outline: as §1
# [5] = GSH reactivity of the compound assessed as adducts formation by RP-HPLC analysis
# Outline: (§3)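 Fresh aqueous glutathione (10 mM solution) was added to 50 mM Tris-maleate buffer, pH 7.5. The reaction was started with compound from 10 mM DMSO stock (final 250 μM). Mixtures were followed by reversed-phase HPLC on an ODS column with a gradient to 100% B; rate constants are given in l·mol⁻¹·s⁻¹.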
# Escherichia coli [6] = experiment: Inhibition of wild-type Escherichia coli MurE compound preincubated for 10 mins before substrate addition at 25 uM measured after 15 mins by LC-MS method; outline: as §1
# Prothrombin (Bos taurus) = Prothrombin (Bos taurus) (UniProt P00735); experiment: Inhibition of Bovine thrombin using Boc-Val-Pro-Arg-AMC as substrate compound preincubated at 25 uM for 15 mins by fluorescence assay
# Outline: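 Bovine thrombin (final 10 nM) was preincubated 15 min with 25 μM compound in 50 mM Tris-HCl pH 7.5, 150 mM NaCl, 0.05% Tween 20. The reaction was started with Boc-Val-Pro-Arg-AMC (50 μM final). Fluorescence (ex 355/em 460 nm) was monitored continuously for 10 min; activity taken as slope (RFU/s). Triplicate.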
# [7] = GSH reactivity of the compound assessed as adducts formation meaured over 3 hrs by RP-HPLC analysis; outline: as §3
# [8] = target: Genome polyprotein (dengue virus type 2) (UniProt P12823); experiment: Inhibition of Dengue virus serotype 2 NS2B-NS3 protease at 50 uM
# Escherichia coli [9] = experiment: Inhibition of wild-type Escherichia coli MurF compound preincubated for 10 mins before substrate addition at 25 uM measured after 15 mins by LC-MS method; outline: as §1
# [10] = target: Genome polyprotein (West Nile virus) (UniProt P06935); experiment: Inhibition of West Nile virus NS2B-NS3 protease at 50 uM
# [11] = target: Methionine aminopeptidase 1 (Homo sapiens) (UniProt P53582); experiment: Inhibition of human MetAP at 25 uM after 20 mins by HPLC analysis; outline: as §2
# Escherichia coli [12] = experiment: Inhibition of wild-type Escherichia coli MurA compound preincubated for 10 mins before substrate addition at 25 uM measured after 15 mins by LC-MS method
# [13] = GSH reactivity of the compound assessed as half life by RP-HPLC analysis
# HeLa = experiment: Cytotoxicity against human HeLa cells assessed as reduction in cell viability after 24 hrs by CellTiter-Blue assay; assay type: cell-based
# Outline: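 HeLa cells seeded in triplicate at 5×10^3 cells/well and grown 24 h at 37 °C/5% CO2. Compounds at varying concentrations were added as a 2x stock in phenol-red-free DMEM with FBS, penicillin/streptomycin, sodium pyruvate and L-glutamine, then left 24 h. Medium was replaced with CellTiter-Blue medium for 3 h. A570/A610 was read after background subtraction, as % of untreated controls; EC50 derived.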
# Sequence of Genome polyprotein (West Nile virus) (P06935 whole entry): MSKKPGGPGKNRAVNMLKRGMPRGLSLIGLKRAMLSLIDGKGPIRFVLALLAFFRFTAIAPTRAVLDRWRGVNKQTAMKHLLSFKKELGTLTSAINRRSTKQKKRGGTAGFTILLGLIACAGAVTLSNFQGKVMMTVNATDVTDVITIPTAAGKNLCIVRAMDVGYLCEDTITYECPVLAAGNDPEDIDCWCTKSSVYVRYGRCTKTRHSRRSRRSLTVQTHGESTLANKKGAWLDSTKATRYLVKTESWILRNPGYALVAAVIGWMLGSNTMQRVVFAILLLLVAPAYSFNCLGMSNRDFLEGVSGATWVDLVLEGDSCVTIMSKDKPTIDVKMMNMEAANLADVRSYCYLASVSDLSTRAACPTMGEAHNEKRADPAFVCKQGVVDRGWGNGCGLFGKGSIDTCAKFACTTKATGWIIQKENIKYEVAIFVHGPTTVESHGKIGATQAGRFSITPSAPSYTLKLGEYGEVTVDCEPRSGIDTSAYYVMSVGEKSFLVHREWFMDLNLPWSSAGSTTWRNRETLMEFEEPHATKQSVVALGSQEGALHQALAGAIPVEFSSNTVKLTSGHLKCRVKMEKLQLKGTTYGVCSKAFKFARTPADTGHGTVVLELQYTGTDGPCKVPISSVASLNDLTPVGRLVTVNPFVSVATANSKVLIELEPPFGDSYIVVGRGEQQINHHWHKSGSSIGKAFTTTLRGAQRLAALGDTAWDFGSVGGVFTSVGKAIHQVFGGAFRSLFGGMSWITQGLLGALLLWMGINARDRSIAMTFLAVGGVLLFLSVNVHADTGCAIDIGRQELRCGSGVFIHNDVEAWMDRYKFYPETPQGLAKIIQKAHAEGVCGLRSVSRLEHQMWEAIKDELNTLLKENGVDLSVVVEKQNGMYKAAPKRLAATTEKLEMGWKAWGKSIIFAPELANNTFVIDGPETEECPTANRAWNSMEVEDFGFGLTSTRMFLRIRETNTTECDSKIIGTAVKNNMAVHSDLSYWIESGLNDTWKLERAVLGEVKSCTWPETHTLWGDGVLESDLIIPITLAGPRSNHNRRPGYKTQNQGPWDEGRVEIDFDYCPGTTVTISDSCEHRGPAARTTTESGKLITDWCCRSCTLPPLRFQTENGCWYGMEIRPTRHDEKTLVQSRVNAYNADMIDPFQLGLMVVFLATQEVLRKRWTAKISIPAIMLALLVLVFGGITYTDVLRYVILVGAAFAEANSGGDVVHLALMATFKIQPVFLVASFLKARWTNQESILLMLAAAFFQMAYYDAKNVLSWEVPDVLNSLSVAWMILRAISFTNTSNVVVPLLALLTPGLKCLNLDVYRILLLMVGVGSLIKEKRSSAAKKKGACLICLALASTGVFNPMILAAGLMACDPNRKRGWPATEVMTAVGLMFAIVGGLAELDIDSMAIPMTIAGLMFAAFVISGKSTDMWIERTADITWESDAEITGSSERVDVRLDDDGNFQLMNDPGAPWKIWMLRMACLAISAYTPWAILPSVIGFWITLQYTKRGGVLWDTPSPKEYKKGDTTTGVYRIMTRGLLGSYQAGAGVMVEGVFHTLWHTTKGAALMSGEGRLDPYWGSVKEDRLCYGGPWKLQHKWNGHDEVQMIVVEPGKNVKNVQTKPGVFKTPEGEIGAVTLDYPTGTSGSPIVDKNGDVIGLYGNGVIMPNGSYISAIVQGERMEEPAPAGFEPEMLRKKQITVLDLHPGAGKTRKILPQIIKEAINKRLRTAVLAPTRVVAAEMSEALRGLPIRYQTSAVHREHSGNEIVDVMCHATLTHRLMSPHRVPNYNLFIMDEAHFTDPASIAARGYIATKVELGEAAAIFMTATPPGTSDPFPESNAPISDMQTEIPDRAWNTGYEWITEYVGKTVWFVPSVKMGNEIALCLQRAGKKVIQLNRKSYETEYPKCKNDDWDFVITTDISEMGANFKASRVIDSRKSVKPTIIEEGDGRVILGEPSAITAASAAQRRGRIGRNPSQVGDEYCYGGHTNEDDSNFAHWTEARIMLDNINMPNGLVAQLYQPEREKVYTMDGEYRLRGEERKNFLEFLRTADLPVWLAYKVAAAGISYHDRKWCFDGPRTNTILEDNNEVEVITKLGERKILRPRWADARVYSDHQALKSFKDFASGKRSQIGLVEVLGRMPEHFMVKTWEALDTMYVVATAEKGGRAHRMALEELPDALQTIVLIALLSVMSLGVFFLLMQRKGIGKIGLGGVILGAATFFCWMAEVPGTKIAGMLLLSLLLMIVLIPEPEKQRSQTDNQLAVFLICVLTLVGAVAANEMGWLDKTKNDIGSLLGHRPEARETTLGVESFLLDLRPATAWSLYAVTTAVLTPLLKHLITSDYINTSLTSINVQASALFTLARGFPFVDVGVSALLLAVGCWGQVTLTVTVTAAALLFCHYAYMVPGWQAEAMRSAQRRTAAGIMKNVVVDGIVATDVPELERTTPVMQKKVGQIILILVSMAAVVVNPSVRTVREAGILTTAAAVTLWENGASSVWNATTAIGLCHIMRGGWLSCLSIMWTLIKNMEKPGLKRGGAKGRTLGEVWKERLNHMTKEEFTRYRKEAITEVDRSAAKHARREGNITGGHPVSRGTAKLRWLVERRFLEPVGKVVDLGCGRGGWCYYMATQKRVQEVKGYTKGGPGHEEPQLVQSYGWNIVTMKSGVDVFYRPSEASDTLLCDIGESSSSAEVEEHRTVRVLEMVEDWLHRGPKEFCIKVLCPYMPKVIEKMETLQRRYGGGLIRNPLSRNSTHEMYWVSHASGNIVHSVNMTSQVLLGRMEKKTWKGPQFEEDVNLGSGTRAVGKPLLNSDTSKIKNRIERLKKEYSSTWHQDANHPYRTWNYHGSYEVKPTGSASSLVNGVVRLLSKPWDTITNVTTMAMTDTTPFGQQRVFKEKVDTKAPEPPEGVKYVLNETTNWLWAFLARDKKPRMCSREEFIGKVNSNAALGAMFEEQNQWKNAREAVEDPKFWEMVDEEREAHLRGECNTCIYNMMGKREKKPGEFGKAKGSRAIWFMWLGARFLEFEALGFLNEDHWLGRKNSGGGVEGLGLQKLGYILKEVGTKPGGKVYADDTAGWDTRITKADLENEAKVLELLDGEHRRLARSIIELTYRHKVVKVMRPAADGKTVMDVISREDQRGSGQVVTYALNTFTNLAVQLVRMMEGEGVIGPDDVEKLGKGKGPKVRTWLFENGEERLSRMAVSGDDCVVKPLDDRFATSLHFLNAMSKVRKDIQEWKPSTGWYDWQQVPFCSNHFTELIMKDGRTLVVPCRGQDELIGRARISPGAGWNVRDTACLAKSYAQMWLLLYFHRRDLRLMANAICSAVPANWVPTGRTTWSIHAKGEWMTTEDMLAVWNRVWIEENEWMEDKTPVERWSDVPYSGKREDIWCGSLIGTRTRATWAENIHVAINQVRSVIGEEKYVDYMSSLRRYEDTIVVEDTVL
structure (smiles),measurement,setting,value
C=CC(=O)Nc1ccc(C)cc1,inhibition,Escherichia coli [1],< 15%
same,inhibition,Escherichia coli [2],< 15%
same,inhibition,Escherichia coli [3],< 15%
same,inhibition,Escherichia coli [4],< 15%
same,Activity,[5],< 0.1 L/mol/s
same,inhibition,Escherichia coli [6],< 15%
same,inhibition,Prothrombin (Bos taurus),< 15%
same,Activity,[7],< 5%
same,inhibition,[8],< 15%
same,inhibition,Escherichia coli [9],< 15%
same,inhibition,[10],< 15%
same,inhibition,[11],< 15%
same,inhibition,Escherichia coli [12],< 15%
C=CC(=O)Nc1ccc(F)cc1,inhibition,Escherichia coli [1],< 15%
same,inhibition,Escherichia coli [2],< 15%
same,inhibition,Escherichia coli [3],< 15%
same,inhibition,Escherichia coli [4],< 15%
same,Activity,[5],< 0.1 L/mol/s
same,inhibition,Escherichia coli [6],< 15%
same,inhibition,Prothrombin (Bos taurus),< 15%
same,Activity,[7],< 5%
same,inhibition,[8],< 15%
same,inhibition,Escherichia coli [9],< 15%
same,inhibition,[10],< 15%
same,inhibition,[11],< 15%
same,inhibition,Escherichia coli [12],< 15%
O=C(NC1CCCC1)C1CC(Br)=NO1 (stereo unspecified),inhibition,Escherichia coli [1],< 15%
same,inhibition,Escherichia coli [2],< 15%
same,inhibition,Escherichia coli [3],< 15%
same,inhibition,Escherichia coli [4],15%
same,Activity,[5],< 0.1 L/mol/s
same,inhibition,Escherichia coli [6],16%
same,inhibition,Prothrombin (Bos taurus),< 15%
same,T1/2,[13],> 200 h
same,inhibition,[8],< 15%
same,inhibition,Escherichia coli [9],< 15%
same,inhibition,[10],< 15%
same,inhibition,[11],< 15%
same,inhibition,Escherichia coli [12],< 15%
O=C(NCc1ccccc1)C1CC(Br)=NO1 (stereo unspecified),inhibition,Escherichia coli [1],< 15%
same,inhibition,Escherichia coli [2],18%
same,inhibition,Escherichia coli [3],< 15%
same,inhibition,Escherichia coli [4],16%
same,Activity,[5],< 0.1 L/mol/s
same,inhibition,Escherichia coli [6],< 15%
same,inhibition,Prothrombin (Bos taurus),< 15%
same,T1/2,[13],> 200 h
same,inhibition,[8],< 15%
same,inhibition,Escherichia coli [9],15%
same,inhibition,[10],< 15%
same,inhibition,[11],< 15%
same,inhibition,Escherichia coli [12],< 15%
C=CC(=O)Nc1ccc([N+](=O)[O-])cc1,inhibition,Escherichia coli [1],< 15%
same,inhibition,Escherichia coli [2],< 15%
same,inhibition,Escherichia coli [3],< 15%
same,inhibition,Escherichia coli [4],< 15%
same,Activity,[5],< 0.1 L/mol/s
same,inhibition,Escherichia coli [6],< 15%
same,inhibition,Prothrombin (Bos taurus),< 15%
same,Activity,[7],< 5%
same,inhibition,[8],< 15%
same,inhibition,Escherichia coli [9],< 15%
same,inhibition,[10],< 15%
same,inhibition,[11],< 15%
same,inhibition,Escherichia coli [12],< 15%
C=CC(=O)Nc1ccc(OC)cc1,inhibition,Escherichia coli [1],< 15%
same,inhibition,Escherichia coli [2],< 15%
same,inhibition,Escherichia coli [3],< 15%
same,inhibition,Escherichia coli [4],< 15%
same,Activity,[5],< 0.1 L/mol/s
same,inhibition,Escherichia coli [6],< 15%
same,inhibition,Prothrombin (Bos taurus),< 15%
same,Activity,[7],< 5%
same,inhibition,[8],< 15%
same,inhibition,Escherichia coli [9],< 15%
same,inhibition,[10],< 15%
same,inhibition,[11],< 15%
same,inhibition,Escherichia coli [12],< 15%
C=CC(=O)NCCCC,inhibition,Escherichia coli [1],< 15%
same,inhibition,Escherichia coli [2],< 15%
same,inhibition,Escherichia coli [3],< 15%
same,inhibition,Escherichia coli [4],< 15%
same,Activity,[5],< 0.1 L/mol/s
same,EC50,HeLa,> 100 µM
same,inhibition,Escherichia coli [6],< 15%
same,inhibition,Prothrombin (Bos taurus),< 15%
same,Activity,[7],< 5%
same,inhibition,[8],< 15%
same,inhibition,Escherichia coli [9],< 15%
same,inhibition,[10],< 15%
same,inhibition,[11],20%
same,inhibition,Escherichia coli [12],< 15%
C=CC(=O)NCc1ccccc1,inhibition,Escherichia coli [1],< 15%
same,inhibition,Escherichia coli [2],< 15%
same,inhibition,Escherichia coli [3],< 15%
same,inhibition,Escherichia coli [4],< 15%
same,Activity,[5],< 0.1 L/mol/s
same,inhibition,Escherichia coli [6],< 15%
same,inhibition,Prothrombin (Bos taurus),< 15%
same,Activity,[7],< 5%
same,inhibition,[8],< 15%
same,inhibition,Escherichia coli [9],< 15%
same,inhibition,[10],< 15%
same,inhibition,[11],< 15%
same,inhibition,Escherichia coli [12],< 15%
COc1ccc(NC(=O)C2CC(Br)=NO2)cc1 (stereo unspecified),inhibition,Escherichia coli [1],< 15%
same,inhibition,Escherichia coli [2],< 15%
same,inhibition,Escherichia coli [3],< 15%
same,inhibition,Escherichia coli [4],< 15%
same,Activity,[5],< 0.1 L/mol/s
same,inhibition,Escherichia coli [6],18%
same,inhibition,Prothrombin (Bos taurus),< 15%
same,T1/2,[13],> 200 h
same,inhibition,[8],< 15%
same,inhibition,Escherichia coli [9],< 15%
same,inhibition,[10],21%
same,inhibition,[11],< 15%
same,inhibition,Escherichia coli [12],< 15%
C=CC(=O)NC(CCCC)C(=O)OC (stereo unspecified),inhibition,Escherichia coli [1],< 15%
same,inhibition,Escherichia coli [2],< 15%
same,inhibition,Escherichia coli [3],< 15%
same,inhibition,Escherichia coli [4],< 15%
same,Activity,[5],< 0.1 L/mol/s
same,inhibition,Escherichia coli [6],< 15%
same,inhibition,Prothrombin (Bos taurus),< 15%
same,Activity,[7],< 5%
same,inhibition,[8],< 15%
same,inhibition,Escherichia coli [9],< 15%
same,inhibition,[10],< 15%
same,inhibition,[11],< 15%
same,inhibition,Escherichia coli [12],< 15%
